Calls of active or inactive are those of the source. No cut-off for these calls is given here.
Experiments:
HT-22 [1] = assay: Neuroprotective activity against iodoacetic acid-induced cell death in mouse HT22 cells assessed as survival at 10 uM treated 2 hrs after iodoacetic acid challenge measured after 20 hrs by MTT colorimetric assay; assay type: functional; conditions: read-out: Survival
Summary of the method: (§1)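 HT22 cells in DMEM/10% FBS, 5 × 10^3 cells/well, held 24 h at 37 °C under 5% CO2. Switched to DMEM/7.5% FBS with 20 µM iodoacetic acid for 2 h. Medium then replaced with fresh DMEM/10% FBS and compound added in EtOH. After a further 20 h, viability was read by MTT. Mean ± SEM, n = 3.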

HT-22 [2] = assay: Neuroprotective activity against iodoacetic acid-induced intracellular ATP depletion in mouse HT22 cells assessed as recovery of ATP treated 2 hrs after iodoacetic acid challenge after 4 to 8 hrs; assay type: functional, cell-based
Summary of the method: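 HT22 cells at 5 × 10^3 cells/well were exposed to […] for 2 h in DMEM/7.5% FBS. They were then moved to normal growth medium, with or without compound, for the indicated times. Intracellular ATP was read by CellTiter-Glo luminescence. Mean ± SEM, n = 3.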

[3] = Cytotoxicity against mouse Neuro2a cells at 10 uM; assay type: cell-based; conditions: n2a
N2a [4] = assay: Induction of neurite out growth in mouse Neuro2a cells assessed as increase in percent of cells with outgrowth at 10 uM after 48 hrs by phase contrast microscopy; assay type: functional
Summary of the method: (§2)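 Neuro 2A cells in DMEM/10% FBS, seeded at 1 × 10^4 cells per well and grown 24 h. Medium renewed, then compound added in EtOH and cells held 48 h. Scored by phase contrast microscopy: neurite-bearing means processes longer than the cell body diameter. Percent of neurite-bearing cells counted from at least 300 cells in photomicrographs of representative-density areas.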

HT-22 [5] = assay: Neuroprotective activity against iodoacetic acid-induced cell death in mouse HT22 cells assessed as survival treated 2 hrs after iodoacetic acid challenge measured after 20 hrs by MTT colorimetric assay; assay type: functional, cell-based; summary of the method: as §1
N2a [6] = assay: Induction of neuronal differentiation in mouse Neuro2a cells assessed as increase in acetylcholinesterase activity at 3 uM after 48 hrs by colorimetrically; assay type: functional, cell-based
Summary of the method: (§3)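 After 48 h treatment of Neuro 2A cells, AChE production was measured per 5 × 10^4 cells. Read-out was the colorimetric rate of acetylthiocholine hydrolysis.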

HT-22 [7] = assay: Neuroprotective activity in mouse HT22 cells assessed as inhibition of iodoacetic acid-induced intracellular ROS production at 10 uM treated 2 hrs after iodoacetic acid challenge; assay type: functional, cell-based
Summary of the method: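 HT22 cells at 5 × 10^4 cells/well were cultured 24 h, then given 20 µM iodoacetic acid in DMEM/7.5% FBS for 2 h. Cells went to normal growth medium with compound (10 µM) in EtOH. At the indicated times they were washed and loaded with 10 µM DCFH-DA in serum-free medium for 20 min in the dark. After a second wash, fluorescence was read at ex 485/em 530 nm.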

N2a [8] = assay: Induction of neurite out growth in mouse Neuro2a cells assessed as increase in percent of cells with outgrowth at 3 uM after 48 hrs by phase contrast microscopy; assay type: functional; summary of the method: as §2
N2a [9] = assay: Induction of neuronal differentiation in mouse Neuro2a cells assessed as increase in acetylcholinesterase activity at 10 uM after 48 hrs by colorimetrically; assay type: functional, cell-based; summary of the method: as §3

SMILES	viability at 10 µM (HT-22 [1])	Activity (HT-22 [2])	Activity [3]	Activity (N2a [4])	Activity (HT-22 [5])	Activity (N2a [6])	Activity (HT-22 [7])	Activity (N2a [8])	Activity (N2a [9])
COC1=CC(=O)C(O)=C(C[C@@]2(C)CC[C@]3(C)C(C)=CCC[C@H]3[C@H]2C)C1=O [BOLINAQUINONE]	57%	–	–	–	–	–	–	–	–
CC1=CCC[C@H]2[C@@H](C)[C@@](C)(CC3=C(O)C(=O)C=C(N)C3=O)CC[C@]12C [DYSIDEAMINE]	43%	Active	Non-toxic	25%	Dose-dependent effect	Active	Active	40%	Active
